The record followed here is ChEMBL document CHEMBL2375304, “Synthesis and anticancer activity of novel 2-pyridyl hexahyrocyclooctathieno[2,3-d]pyrimidine derivatives” (2013).

Holding throughout (format): functional
The test system of assay [1] is 786-0. Description: Growth inhibition of human 786-0 cells after 48 hrs by Sulforhodamine B assay. The conditions noted are these: 786-0, 48 h. The gist of the method:
(§1)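 Five-concentration SRB assay using 10-fold or ½-log serial dilutions from a DMSO stock. Exposure is 48 h at 37 °C in 5% CO2 after 24 h preincubation. TCA fixation is followed by SRB staining and a reading at 515 nm. Percentage growth is computed from time-zero, control and treated absorbances. GI50 is the concentration where [(Ti−Tz)/(C−Tz)]×100 = 50, read from the plot against log concentration.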

The test system of assay [2] is UACC-62. Description: Growth inhibition of human UACC62 cells after 48 hrs by Sulforhodamine B assay. The conditions noted are these: UACC-62, 48 h. The gist of the method:
(§2)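 Five-concentration stage in the […]-cell-line panel, using 10-fold or ½-log serial dilutions made from a DMSO stock (400-fold). Cells were preincubated 24 h at 37 °C, then drug-exposed 48 h. A time-zero plate was fixed with TCA at dosing, adherent cells were fixed with cold TCA (10% final), and protein was stained with SRB, absorbance 515 nm. GI50 was where [(Ti−Tz)/(C−Tz)]×100 = 50, from the percent growth vs log concentration plot, expressed as log10 GI50.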

Another assay relates to U-251. Description: Growth inhibition of human U251 cells after 48 hrs by Sulforhodamine B assay. The settings on record: U-251, 48 h. The gist of the method: as §2
A further assay deals with M14. Description: Growth inhibition of human M14 cells after 48 hrs by Sulforhodamine B assay. The conditions noted are these: M14, 48 h. The gist of the method:
as §1

The subject of assay [3] is SR. Description: Growth inhibition of human SR cells after 48 hrs by Sulforhodamine B assay. An outline of the steps: (§3)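 Cells were preincubated 24 h at 37 °C, 5% CO2, and a time-zero plate was TCA-fixed. Five concentrations were made by serial dilution from a DMSO stock (400-fold the top concentration) and incubated 48 h. Adherent cells were fixed with 10% final TCA and suspension cells with 16%. Plates were stained with 0.4% SRB and read at 515 nm. GI50 is the concentration giving 50% reduction in net protein increase versus control.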

A further assay relates to IGROV-1. Description: Growth inhibition of human IGROV1 cells after 48 hrs by Sulforhodamine B assay. The settings on record: IGROV-1, 48 h. The gist of the method:
as §1

In the next assay the test system is Malme-3M. The experiment in a line: Growth inhibition of human MALME-3M cells after 48 hrs by Sulforhodamine B assay. An outline of the steps:
as §1

Another assay concerns NCI-H322M. The experiment in a line: Growth inhibition of human NCI-H322M cells after 48 hrs by Sulforhodamine B assay. The gist of the method:
as §3
In general terms: In SRB staining, fixed cells bind dye roughly in proportion to their protein.

For a further assay, the system named is OVCAR-4. Description: Growth inhibition of human OVCAR4 cells after 48 hrs by Sulforhodamine B assay. The conditions noted are these: OVCAR-4, 48 h. An outline of the steps: as §3
For assay [4], the system named is SF-295. The experiment in a line: Growth inhibition of human SF295 cells after 48 hrs by Sulforhodamine B assay. The settings on record: SF-295, 48 h. The gist of the method:
as §3

Another assay concerns SK-OV-3. The experiment in a line: Growth inhibition of human SKOV3 cells after 48 hrs by Sulforhodamine B assay. The conditions noted are these: SK-OV-3, 48 h. An outline of the steps:
as §3

For a further assay, the system named is SNB-19. Description: Growth inhibition of human SNB19 cells after 48 hrs by Sulforhodamine B assay. The conditions noted are these: SNB-19, 48 h. An outline of the steps:
as §3

The next assay has as its system T47D. Description: Growth inhibition of human T47D cells after 48 hrs by Sulforhodamine B assay. The gist of the method:
as §3

Assay [5] can be described thus: Growth inhibition of human NCI-ADR-RES cells after 48 hrs by Sulforhodamine B assay. An outline of the steps:
as §3

The next assay relates to HCT-116. The experiment in a line: Growth inhibition of human HCT116 cells after 48 hrs by Sulforhodamine B assay. The settings on record: HCT-116, 48 h. An outline of the steps:
as §1

In assay [6] the test system is 786-0. The experiment in a line: Growth inhibition of human 786-0 cells at 10^-5 M after 48 hrs by Sulforhodamine B assay relative to control. The conditions noted are these: 786-0, 48 h, read-out: GI. The gist of the method:
(§4)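 Single-dose screen at 10⁻⁵ M. Cells are preincubated 24 h at 37 °C in 5% CO2, then exposed to the compound, diluted from a DMSO stock into medium with gentamicin, for 48 h. Adherent cells are fixed with cold TCA (final 10%) and suspension cells with TCA (final 16%). Cells are stained with 0.4% SRB in 1% acetic acid and bound dye is read at 515 nm. Percent growth inhibition is taken against control wells and time-zero plates.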

A short description of assay [7]: Growth inhibition of human HCC2998 cells at 10^-5 M after 48 hrs by Sulforhodamine B assay relative to control. The conditions noted are these: HCC 2998, 48 h, read-out: GI. An outline of the steps:
as §4

The test system of assay [8] is UACC-62. Description: Growth inhibition of human UACC62 cells at 10^-5 M after 48 hrs by Sulforhodamine B assay relative to control. The settings on record: UACC-62, 48 h, read-out: GI. The gist of the method:
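Single-dose stage: compound tested at 10⁻⁵ M in the 49-cell-line panel. Cells grew 24 h at 37 °C, 5% CO₂ before drug addition. Drug stock was in DMSO at 400-fold, diluted in medium with gentamicin. After 48 h exposure, adherent cells were fixed with cold TCA (10% final) and stained with 0.4% SRB in 1% acetic acid. Dye was solubilized in 10 mM Tris, read at 515 nm. Growth percentage was taken relative to untreated control and time-zero plates.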

The subject of assay [9] is SR. The experiment in a line: Growth inhibition of human SR cells at 10^-5 M after 48 hrs by Sulforhodamine B assay relative to control. The settings on record: read-out: GI. An outline of the steps:
(§5)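 Single-dose primary screen at 10⁻⁵ M across 49 lines. Cells were plated 24 h beforehand, with a TCA-fixed time-zero plate, then exposed 48 h at 37 °C, 5% CO2. Cells were fixed with cold TCA, stained with SRB and read at 515 nm. Percent growth was calculated against time-zero and untreated-control absorbances.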

The subject of another assay is MDA-MB-231. The experiment in a line: Growth inhibition of human MDA-MB-231 cells at 10^-5 M after 48 hrs by Sulforhodamine B assay relative to control. The settings on record: MDA-MB-231, 48 h, read-out: GI. An outline of the steps:
as §4

The next assay deals with HL-60(TB). The experiment in a line: Growth inhibition of human HL-60(TB) cells at 10^-5 M after 48 hrs by Sulforhodamine B assay relative to control. The settings on record: HL-60, 48 h, read-out: GI. An outline of the steps:
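First-stage single-dose screen at 10⁻⁵ M. Cells pre-incubated 24 h at 37 °C, 5% CO2, then exposed to drug for 48 h. Settled cells fixed with TCA (final 16%), SRB-stained and read at 515 nm. Percentage growth inhibition is derived from treated, untreated control and time-zero absorbances.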

In assay [10] the test system is SF-295. The experiment in a line: Growth inhibition of human SF295 cells at 10^-5 M after 48 hrs by Sulforhodamine B assay relative to control. The settings on record: SF-295, 48 h, read-out: GI. An outline of the steps:
as §5

The subject of the next assay is OVCAR-5. Description: Growth inhibition of human OVCAR5 cells at 10^-5 M after 48 hrs by Sulforhodamine B assay relative to control. The conditions noted are these: OVCAR-5, 48 h, read-out: GI. An outline of the steps: as §5
A further assay deals with HOP-92. Description: Growth inhibition of human HOP92 cells at 10^-5 M after 48 hrs by Sulforhodamine B assay relative to control. The settings on record: HOP-92, 48 h, read-out: GI. An outline of the steps:
as §4

Another assay concerns RXF 393. Description: Growth inhibition of human RXF393 cells at 10^-5 M after 48 hrs by Sulforhodamine B assay relative to control. The settings on record: RXF 393, 48 h, read-out: GI. An outline of the steps: as §5

Each structure is given as a SMILES string.

As to `O=c1[nH]c(-c2ccncc2)nc2sc3c(c12)CCCCCC3`, the GI50 in the assay on 786-0 [1], with UACC-62 [2], with U-251, in the assay on M14, in the assay on SR [3] and in the assay with IGROV-1 was above 100 µM throughout. Further, the GI50 in the assay on Malme-3M and with NCI-H322M was above 100 µM in each case.
On to `c1ccc(-c2nc(N3CCOCC3)c3c4c(sc3n2)CCCCCC4)nc1`, for which the GI50 was 4.9 µM in the assay on OVCAR-4; 11.7 µM in the assay on 786-0 [1]; 3.39 µM in the assay on SF-295 [4]; 3.47 µM in the assay with UACC-62 [2]; 9.33 µM in the assay with SK-OV-3; 4.17 µM in the assay with M14. For the same molecule, the GI50 is 8.32 µM in the assay on SNB-19; 4.47 µM in the assay with T47D; 0.832 µM in assay [5]; 3.16 µM in the assay on IGROV-1; 3.72 µM in the assay with HCT-116; 3.31 µM with Malme-3M. Besides, the GI50 with NCI-H322M was 5.5 µM.
Regarding `NNc1nc(-c2ccncc2)nc2sc3c(c12)CCCCCC3`, the inhibition of growth at 10 µM in the assay with 786-0 [6] was 18.1%; in [7] it was -16%; in the assay on UACC-62 [8], 10.8%; with SR [9] it was 15.7%; in the assay on MDA-MB-231, 1.46%; in the assay with HL-60(TB), 16.4%. The values for the inhibition of growth at 10 µM with SF-295 [10] and in the assay on OVCAR-5 were 6.22% and -0.54%, respectively.
As to `c1ccc(N2CCN(c3nc(-c4ccccn4)nc4sc5c(c34)CCCCCC5)CC2)cc1`, the inhibition of growth at 10 µM in the assay on 786-0 [6] was determined as 10.7%; in assay [7], 13.7%; in the assay with UACC-62 [8], 41.2%; in the assay with MDA-MB-231 it was 22.4%; in the assay on SF-295 [10], 54.8%; with HOP-92, 26.8%. Also, the inhibition of growth at 10 µM with OVCAR-5 turned out to be 36.8%; in the assay on RXF 393, 32.2%.
As for `COc1ccc(N2CCN(c3nc(-c4ccncc4)nc4sc5c(c34)CCCCCC5)CC2)cc1`, the inhibition of growth at 10 µM with 786-0 [6] is 11.1%; in assay [7] it was -11.5%; in the assay on UACC-62 [8], 36.9%; in the assay with MDA-MB-231, 12.1%; with HL-60(TB), 15.2%; in the assay on SF-295 [10], 11.5%. For the same molecule, the values for the inhibition of growth at 10 µM in the assay with OVCAR-5 and in the assay on RXF 393 were 2.26% and 17.2%, respectively.
In the case of `c1ccc(N2CCN(c3nc(-c4ccncc4)nc4sc5c(c34)CCCCCC5)CC2)cc1`, the inhibition of growth at 10 µM is 1.77% in the assay with 786-0 [6]; -14% in [7]; 5.59% with UACC-62 [8]; 5.99% in the assay with SR [9]; 2.4% in the assay on MDA-MB-231; 2.53% with HL-60(TB). Also, the inhibition of growth at 10 µM in the assay on SF-295 [10] worked out at 6.51%; in the assay on HOP-92, 33.3%; in the assay with OVCAR-5, 1.59%; with RXF 393 it was 0.87%.

The GI50 is the concentration giving 50% growth inhibition. Read a high GI50 as less potent growth inhibition.
